Results published in ChEMBL document CHEMBL1124607, “Studies on antitumor agents. 8. Antitumor activities of O-alkyl derivatives of 2'-deoxy-5-(trifluoromethyl)uridine and 2'-deoxy-5-fluorouridine” (1989).

organism: Mus musculus; test: Antitumor activity against transplanted tumor sarcoma 180 expressed as effective dose.; assay type: functional
How it was run: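 Male ICR mice, five weeks old, implanted s.c. in the axilla with 5×10^6 sarcoma 180 cells. Starting 24 h after implant, compounds were given orally once daily for 7 consecutive days as a suspension in 0.5% CMC with 0.1% Tween 80. Seven mice per dose. Tumors were excised and weighed on day 10, and inhibition was taken from treated/control tumor weight.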

Compared with `Cc1ccccc1COC[C@H]1O[C@@H](n2cc(C(F)(F)F)c(=O)[nH]c2=O)C[C@@H]1O`, `O=c1[nH]c(=O)n([C@H]2C[C@H](O)[C@@H](COCc3ccccc3)O2)cc1C(F)(F)F` is lower in ED50: greater than 40 mg/kg/day for the first, 15 mg/kg/day for the second.

Compared with `O=c1[nH]c(=O)n([C@H]2C[C@H](OCc3ccc(Cl)cc3)[C@@H](CO)O2)cc1C(F)(F)F`, `COc1ccc(CO[C@H]2C[C@H](n3cc(C(F)(F)F)c(=O)[nH]c3=O)O[C@@H]2CO)cc1` is higher in ED50: less than 10 mg/kg/day for the first, greater than 40 mg/kg/day for the second.

Going from `COc1ccc(COC[C@H]2O[C@@H](n3cc(C(F)(F)F)c(=O)[nH]c3=O)C[C@@H]2O)cc1` to `O=c1[nH]c(=O)n([C@H]2C[C@H](O)[C@@H](COCc3ccc(Cl)cc3)O2)cc1C(F)(F)F`, the ED50 falls from greater than 40 mg/kg/day to 14 mg/kg/day.

First: Cc1cccc(CO[C@H]2C[C@H](n3cc(C(F)(F)F)c(=O)[nH]c3=O)O[C@@H]2CO)c1
Second: O=c1[nH]c(=O)n([C@H]2C[C@H](OCc3ccccc3)[C@@H](CO)O2)cc1C(F)(F)F
The ED50 of the first is higher: 36 mg/kg/day for the first, 13 mg/kg/day for the second.

Compared with `Cc1cccc(COC[C@H]2O[C@@H](n3cc(C(F)(F)F)c(=O)[nH]c3=O)C[C@@H]2O)c1`, `CCOC[C@H]1O[C@@H](n2cc(C(F)(F)F)c(=O)[nH]c2=O)C[C@@H]1O` is lower in ED50: 28 mg/kg/day for the first, 14 mg/kg/day for the second.

First: Cc1ccccc1CO[C@H]1C[C@H](n2cc(C(F)(F)F)c(=O)[nH]c2=O)O[C@@H]1CO
Second: CCO[C@H]1C[C@H](n2cc(C(F)(F)F)c(=O)[nH]c2=O)O[C@@H]1CO
The ED50 of the first is higher: 40 mg/kg/day for the first, 15 mg/kg/day for the second.

Going from `CCOC[C@H]1O[C@@H](n2cc(C(F)(F)F)c(=O)n(C(=O)c3ccccc3)c2=O)C[C@@H]1O` to `CCO[C@H]1C[C@H](n2cc(C(F)(F)F)c(=O)n(C(=O)c3ccccc3)c2=O)O[C@@H]1CO`, the ED50 rises from 23 mg/kg/day to 37 mg/kg/day.

`O=C(c1ccccc1)n1c(=O)c(C(F)(F)F)cn([C@H]2C[C@H](OCc3ccccc3)[C@@H](CO)O2)c1=O` and `O=C(c1ccccc1)n1c(=O)c(C(F)(F)F)cn([C@H]2C[C@H](O)[C@@H](COCc3ccccc3)O2)c1=O` are the same in ED50: 26 mg/kg/day for the first, 26 mg/kg/day for the second.

Going from `O=c1[nH]c(=O)n([C@H]2C[C@H](OCc3ccccc3)[C@@H](COCc3ccccc3)O2)cc1C(F)(F)F` to `O=c1[nH]c(=O)n([C@H]2C[C@H](OCc3ccccc3)[C@@H](CO)O2)cc1F`, the ED50 falls from greater than 40 mg/kg/day to 12 mg/kg/day.

`CCO[C@H]1C[C@H](n2cc(F)c(=O)[nH]c2=O)O[C@@H]1CO` and `O=c1[nH]c(=O)n([C@H]2C[C@H](O)[C@@H](CO)O2)cc1F` [FLOXURIDINE] cannot be ordered by ED50: greater than 40 mg/kg/day for the first, 84 mg/kg/day for the second.

First: CCOC[C@H]1O[C@@H](n2cc(F)c(=O)[nH]c2=O)C[C@@H]1O
Second: O=c1[nH]c(=O)n([C@H]2C[C@H](O)[C@@H](COCc3ccccc3)O2)cc1F
The ED50 of the first is higher: 39 mg/kg/day for the first, 16 mg/kg/day for the second.

`O=c1c(C(F)(F)F)cn([C@H]2C[C@H](O)[C@@H](CO)O2)c(=O)n1Cc1ccccc1` and `O=c1nc(OCc2ccccc2)c(C(F)(F)F)cn1[C@H]1C[C@H](O)[C@@H](CO)O1` cannot be ordered by ED50: greater than 40 mg/kg/day for the first, greater than 40 mg/kg/day for the second.

First: CCOC[C@H]1O[C@@H](n2cc(C(F)(F)F)c(=O)[nH]c2=O)C[C@@H]1OCC
Second: O=c1[nH]c(=O)n([C@H]2C[C@H](O)[C@@H](CO)O2)cc1C(F)(F)F [TRIFLURIDINE]
The ED50 of the first is lower: 25 mg/kg/day for the first, 63 mg/kg/day for the second.
